As usually defined, the EC50 is the concentration needed to bring the measured effect to its halfway point. In general, inhibition refers to the share of the control response that was lost under treatment. In general, CC50 refers to the concentration that lowers cell viability or growth by half. The IC50 is the concentration needed to halve the response being measured.

The nature of series [1]: Permeability of compound at pH 7.4 by PAMPA assay. It counts as ADME. The essentials:
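Passive diffusion across an artificial membrane of 2% phosphatidylcholine in dodecane. Test compound at 10 μM was incubated 16 h at 30 °C, with donor pH 5, 6.5 or 7.4.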

Series [2] is described as follows: Apparent permeability across apical to basolateral side in human Caco-2 cells at 10 uM pH 7.4 measured after 2 hrs by LC-MS/MS analysis. It counts as ADME, cell-based. The following applies: caco-2, pH 7.4, 2 h. A digest of the protocol: (§1)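 Caco-2 cells grown in DMEM with 10% FBS, penicillin and streptomycin for 10 days, then plated; monolayer confluency checked by TEER. Compound at 10 μM (1% DMSO) in HBSS pH 7.4 added to apical or basal wells and incubated 2 h at 37 °C. Lucifer yellow used to confirm membrane integrity afterwards. Both chambers quantified by LC-MS/MS against a matrix-matched standard curve.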

Series [3] in a line: Apparent permeability across basolateral to apical side in human Caco-2 cells at 10 uM pH 7.4 measured after 2 hrs by LC-MS/MS analysis. It is filed as ADME, cell-based. Conditions: caco-2, pH 7.4, 2 h. The essentials: as §1
(In general: Caco-2 cells form a polarised layer with tight junctions and transporters.)

Series [4] addresses T1, Protein-cysteine N-palmitoyltransferase HHAT (Homo sapiens, UniProt Q5VTY9). Nature of the series: Inhibition of HHAT in human HEK293a SHH+ cells incubated with compound for 24 hrs followed by transferred into SHH-Light2 cells cellular incubated for 48 hrs by Renilla/Firefly luciferase reporter assay. It is filed as cell-based, HEK293-A. The essentials: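 HEK293a SHH+ cells (120,000/well) were given compound (0.041–30 μM final) or 0.2% DMSO for 24 h. Conditioned medium was cleared at 1000g and added to SHH-Light2 cells (NIH3T3-derived, Gli-Firefly plus constitutive Renilla) in triplicate wells for 48 h.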
(In a reporter assay the amount or activity of a reporter protein is the signal.)

For series [5], the target named is T1, Protein-cysteine N-palmitoyltransferase HHAT. Nature of the series: Inhibition of human recombinant HHAT using SHH-FAM peptide as substrate at 50 uM for 30 mins by acylation coupled lipophilic induction of polarization (acyl-cLIP) assay relative to control. A digest of the protocol: (§2)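 DDM-solubilized recombinant HHAT mixed with SHH N-terminal FAM peptide and inhibitor or DMSO in MES buffer pH 6.5 with DTT, TCEP and BSA. Reaction started with palmitoyl-CoA; fluorescence anisotropy followed over 30 min in quadruplicate wells. Initial rates from linear regression were normalized to DMSO and no-enzyme controls.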

Series [6] is described as follows: Cytotoxicity against human SHH+ HEK293a cells assessed as cell viability measured after 72 hrs by MTS assay. It counts as toxicity, cell-based, HEK293-A. The essentials: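 HEK293a SHH+ cells seeded at 5000/well and cultured 24 h. They were then exposed 72 h to vehicle, puromycin (2 μg/mL) or compound (0.14–100 μM final) in DMEM with 10% FBS. MTS/PMS added for 3 h at 37 °C and absorbance read at 490 nm. Signal normalized to vehicle and puromycin; CC50 from a variable-slope sigmoidal fit.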
A general note: Formazan colour is commonly taken as a measure of viable cells.

Series [7] deals with T1, Protein-cysteine N-palmitoyltransferase HHAT. Nature of the series: Inhibition of human recombinant HHAT using SHH-FAM peptide as substrate for 30 mins by acylation coupled lipophilic induction of polarization (acyl-cLIP) assay. The essentials:
as §2

Series [8] has the same target. The experiment in a line: Inhibition of human recombinant HHAT using SHH-FAM peptide as substrate at 25 uM for 30 mins by acylation coupled lipophilic induction of polarization (acyl-cLIP) assay relative to control. A digest of the protocol: as §2
Series [9] can be described thus: Cytotoxicity against human SHH+ HEK293a cells assessed as cell viability at 12.5 uM measured after 72 hrs by MTS assay relative to control. It is filed as toxicity, cell-based, HEK293-A. The following applies: read-out: Activity.
The nature of series [10]: Cytotoxicity against human SHH+ HEK293a cells assessed as cell viability at 25 uM measured after 72 hrs by MTS assay relative to control. The following applies: read-out: Activity. It is filed as toxicity, cell-based, HEK293-A.

T1 sequence (Q5VTY9 whole entry): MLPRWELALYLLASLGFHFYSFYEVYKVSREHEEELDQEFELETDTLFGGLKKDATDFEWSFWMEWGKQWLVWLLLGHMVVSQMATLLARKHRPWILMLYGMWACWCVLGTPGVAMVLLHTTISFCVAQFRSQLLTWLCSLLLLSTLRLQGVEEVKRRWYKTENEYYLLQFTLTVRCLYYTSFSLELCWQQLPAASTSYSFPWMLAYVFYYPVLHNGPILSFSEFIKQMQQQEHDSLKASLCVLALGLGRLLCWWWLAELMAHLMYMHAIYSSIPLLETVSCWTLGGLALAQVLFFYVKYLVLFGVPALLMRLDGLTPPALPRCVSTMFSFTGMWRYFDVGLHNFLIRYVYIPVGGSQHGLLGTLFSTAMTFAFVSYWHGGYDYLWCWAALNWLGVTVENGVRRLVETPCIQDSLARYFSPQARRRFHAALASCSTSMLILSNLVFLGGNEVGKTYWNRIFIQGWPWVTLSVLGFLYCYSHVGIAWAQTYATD

For `CC(=O)N1CCc2ccccc2C1c1ccccc1` (stereo not drawn), the permeability result in [1] is listed as “Permeable”.
On the same count and under the same terms, under `CCC(C)CNCC(=O)N1CCc2ccccc2C1c1ccccc1` (stereo not drawn) stands “Permeable”.
Turning to `CCC(C)CNCC(=O)N1CCc2sccc2C1c1cccc(C)n1` (racemic), the permeability entry in [2], in series [1] and in series [3] was “Permeable” each time.
Take `C=CCNCC(=O)N1CCc2sccc2C1COc1ccc(Cl)cc1` (stereo not drawn): the permeability entry in [2], in series [1] and in [3] was “Permeable” each time.
On to `Cc1cccc([C@@H]2c3ccsc3CCN2C(=O)CNCC(C)C)n1`, for which, in series [4], the EC50 was more than 30 µM.
Take `CC(=O)N1CCc2sccc2C1c1ccccc1` (stereo not drawn): the permeability entry in series [1] is “Permeable”.
On the same count and under the same terms, under `CCC(C)CNCC(=O)N1CCc2sccc2C1c1cccc(C)c1` (stereo not drawn) stands “Impermeable”.
For `Cc1cccc(C2c3ccsc3CCN2C(=O)NCCCC(C)C)n1` (stereo not drawn), the values for the inhibition in series [5] and in [8] were 53% and 31%, respectively. Besides, the CC50 at 72 h in series [6] stood at 6.1 µM. The half-inhibitory concentration (IC50) in [7] stood at 42.3 µM. Moreover, the viability at 72 h, 12.5 µM in [9] turned out to be 32%. Also, the viability at 72 h, 25 µM in [10] stood at 22%.
With `N[C@@H](Cc1ccccc1)C(=O)N1CCc2sccc2C1c1ccccc1` (stereo partly drawn), the inhibition in series [5] was 6%; in series [8], 3%.
With `COc1ccccc1C1c2ccsc2CCN1C(C)=O` (stereo not drawn), the inhibition in [5] amounted to 91%.
Same read-out and setting: for `CC(=O)N1CCc2sccc2[C@@H]1c1cccc(C)n1` the value was 56%; for `c1ccc(C2NCCc3sccc32)cc1` (stereo not drawn), 16%.
As for `CCC(C)CNCC(=O)N1CCc2sccc2C1c1ccccc1O` (stereo not drawn), in series [7], the IC50 is 4.79 µM.

(Values after ChEMBL document CHEMBL5335799, “Design, Synthesis, and Evaluation of Inhibitors of Hedgehog Acyltransferase” (J Med Chem, 2024).)
